This is an account of results in ChEMBL document CHEMBL2040768, “Synthesis, antimicrobial and cytotoxic activities of sulfone linked bis heterocycles” (Eur J Med Chem, 2012).

As a reminder, the MIC is the lowest concentration that inhibits growth of the organism. High values mean a less susceptible organism, low ones a more susceptible organism. The MBC is the lowest tested concentration that kills the bacteria rather than only halting them. The MFC is the smallest concentration meeting the test's criterion for killing the fungus.

In brackets after ≈: the same amount, converted by molar mass. Activity calls are given as the source filed them. Bounds are passed on as bounds.

The test system of experiment [1] is Penicillium chrysogenum. As to the kind of experiment: Antifungal activity against Penicillium chrysogenum after 48 hrs by broth dilution method. It counts as functional. The procedure, abridged:
(§1)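 Fungal MIC by broth dilution. Compounds dissolved in DMSO, added at rising concentrations to fungal culture tubes, incubated 28 °C for 48 h. Tubes read for visible turbidity alongside a solvent control; lowest concentration with no visible growth taken as MIC.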
(In general: Dilution methods test growth across graded concentrations, often in twofold steps.)

Experiment [2] deals with Aspergillus niger. As to the kind of experiment: Antifungal activity against Aspergillus niger at 50 ug/ml after 48 hrs by agar well diffusion method. It counts as functional. Particulars: read-out: DIZ. The method in brief:
(§2)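 Fungal agar well diffusion. Plates swabbed with fungal culture, 6 mm wells filled with DMSO solutions of compound (50 and 100 per well). Ketoconazole positive and DMSO negative controls. Plates incubated 28 °C for 48 h; zone of inhibition diameter (mm) read, average of duplicates.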

Experiment [3] deals with Penicillium chrysogenum. Kind of experiment: Antifungal activity against Penicillium chrysogenum at 50 ug/ml after 48 hrs by agar well diffusion method. It counts as functional. Particulars: read-out: DIZ. The method in brief:
as §2
In general terms: Agar diffusion results depend on both activity and mobility in agar.

Experiment [4] has as its system Aspergillus niger. As to the kind of experiment: Antifungal activity against Aspergillus niger after 48 hrs by broth dilution method. It counts as functional. The method in brief:
as §1

Experiment [5] relates to Penicillium chrysogenum. As to the kind of experiment: Antifungal activity against Penicillium chrysogenum at 100 ug/ml after 48 hrs by agar well diffusion method. The class given is functional. Conditions: read-out: DIZ. The procedure, abridged:
as §2

Experiment [6] deals with Aspergillus niger. Kind of experiment: Antifungal activity against Aspergillus niger at 100 ug/ml after 48 hrs by agar well diffusion method. The class given is functional. Conditions: read-out: DIZ. The procedure, abridged: as §2
Experiment [7] deals with Bacillus subtilis. As to the kind of experiment: Bactericidal activity against Bacillus subtilis after 24 hrs by broth dilution method. The class given is functional.
In experiment [8] the test system is Pseudomonas aeruginosa. As to the kind of experiment: Bactericidal activity against Pseudomonas aeruginosa after 24 hrs by broth dilution method. The class given is functional.
In experiment [9] the test system is Penicillium chrysogenum. As to the kind of experiment: Fungicidal activity against Penicillium chrysogenum after 48 hrs by broth dilution method. The class given is functional.
For experiment [10], the system named is Staphylococcus aureus. Kind of experiment: Bactericidal activity against Staphylococcus aureus after 24 hrs by broth dilution method. It counts as functional.
Experiment [11] relates to Bacillus subtilis. Kind of experiment: Antibacterial activity against Bacillus subtilis at 100 ug/ml after 24 hrs by agar well diffusion method. It counts as functional. Particulars: read-out: DIZ. The method in brief:
(§3)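 Agar well diffusion. Nutrient plates swabbed with 24 h broth culture of the bacterium; 6 mm wells bored and loaded with DMSO solutions of compound (wells at 50 and 100 per well). Chloramphenicol positive control, DMSO negative control. Plates held 37 °C, 24 h; inhibition zone diameter (mm) measured, mean of duplicates.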

The test system of experiment [12] is Staphylococcus aureus. As to the kind of experiment: Antibacterial activity against Staphylococcus aureus at 50 ug/ml after 24 hrs by agar well diffusion method. It counts as functional. Particulars: read-out: DIZ. The method in brief: as §3
Experiment [13] concerns Aspergillus niger. As to the kind of experiment: Fungicidal activity against Aspergillus niger after 48 hrs by broth dilution method. It counts as functional.
Experiment [14] has as its system A549. Kind of experiment: Cytotoxicity against human A549 cells up to 0.2 mM after 72 hrs by MTT assay. (In general: Tetrazolium assays rely on reduction of a dye to a coloured formazan, in cell work by metabolically active cells.)
Experiment [15] has as its system Pseudomonas aeruginosa. As to the kind of experiment: Antibacterial activity against Pseudomonas aeruginosa at 50 ug/ml after 24 hrs by agar well diffusion method. It counts as functional. Particulars: read-out: DIZ. The procedure, abridged:
as §3

For experiment [16], the system named is Klebsiella pneumoniae. As to the kind of experiment: Antibacterial activity against Klebsiella pneumoniae after 24 hrs by broth dilution method. The class given is functional. The procedure, abridged: (§4)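 Broth dilution MIC. Test samples in DMSO added at increasing concentrations to tubes of nutrient broth cultures, incubated 37 °C for 24 h. Visible turbidity scored against NB control; solvent and no-sample controls included. MIC = lowest concentration preventing visible growth.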

Experiment [17] has as its system Pseudomonas aeruginosa. As to the kind of experiment: Antibacterial activity against Pseudomonas aeruginosa at 100 ug/ml after 24 hrs by agar well diffusion method. It counts as functional. Conditions: read-out: DIZ. The procedure, abridged: as §3
The subject of experiment [18] is Klebsiella pneumoniae. As to the kind of experiment: Bactericidal activity against Klebsiella pneumoniae after 24 hrs by broth dilution method. The class given is functional.
Experiment [19] relates to Klebsiella pneumoniae. Kind of experiment: Antibacterial activity against Klebsiella pneumoniae at 100 ug/ml after 24 hrs by agar well diffusion method. The class given is functional. Particulars: read-out: DIZ. The procedure, abridged: as §3
For experiment [20], the system named is Staphylococcus aureus. Kind of experiment: Antibacterial activity against Staphylococcus aureus after 24 hrs by broth dilution method. It counts as functional. The procedure, abridged: as §4
For experiment [21], the system named is Pseudomonas aeruginosa. Kind of experiment: Antibacterial activity against Pseudomonas aeruginosa after 24 hrs by broth dilution method. It counts as functional. The method in brief:
as §4

For experiment [22], the system named is Klebsiella pneumoniae. As to the kind of experiment: Antibacterial activity against Klebsiella pneumoniae at 50 ug/ml after 24 hrs by agar well diffusion method. It counts as functional. Particulars: read-out: DIZ. The method in brief:
as §3

The subject of experiment [23] is Bacillus subtilis. As to the kind of experiment: Antibacterial activity against Bacillus subtilis after 24 hrs by broth dilution method. It counts as functional. The method in brief:
as §4

Experiment [24] deals with Bacillus subtilis. As to the kind of experiment: Antibacterial activity against Bacillus subtilis at 50 ug/ml after 24 hrs by agar well diffusion method. The class given is functional. Conditions: read-out: DIZ. The procedure, abridged:
as §3

The test system of experiment [25] is Staphylococcus aureus. Kind of experiment: Antibacterial activity against Staphylococcus aureus at 100 ug/ml after 24 hrs by agar well diffusion method. The class given is functional. Conditions: read-out: DIZ. The method in brief: as §3

Regarding `CC(=O)N1CCN(c2ccc(OCC3COC(Cn4ccnc4)(c4ccc(Cl)cc4Cl)O3)cc2)CC1` (stereo not drawn) [KETOCONAZOLE], the MIC is 12.5 µg/mL (≈ 23.5 µM) in [1] and 6.25 µg/mL (≈ 11.8 µM) in experiment [4]. For the same compound, the zone of inhibition at 50 µg/mL in experiment [2] came to 33 mm; in experiment [3] it was 36 mm. Also, the zone of inhibition at 100 µg/mL in experiment [5] came to 38 mm; in experiment [6], 36 mm.
For the compound `Nn1c(CS(=O)(=O)Nc2ccc(Cl)cc2)nnc1CS(=O)(=O)c1c[nH]cc1S(=O)(=O)c1ccc(Cl)cc1`, the minimal bactericidal concentration (MBC) in [7] is 100 µg/mL (≈ 165 µM); in [8], above 200 µg/mL; in experiment [10], 200 µg/mL (≈ 330 µM); in [18], above 200 µg/mL. Further, the values for the MFC in [9] and in [13] were above 200 µg/mL and 100 µg/mL (≈ 165 µM), respectively. Besides, the zone of inhibition at 100 µg/mL in experiment [11] stood at 33 mm; in experiment [17], 28 mm; in [19], 36 mm; in experiment [5], 36 mm; in experiment [6], 34 mm; in experiment [25], 33 mm. Moreover, the MIC in [1] was 50 µg/mL (≈ 82.6 µM); in [16], 100 µg/mL (≈ 165 µM); in [20], 50 µg/mL (≈ 82.6 µM); in experiment [21], 50 µg/mL (≈ 82.6 µM); in experiment [4], 25 µg/mL (≈ 41.3 µM); in experiment [23] it was 25 µg/mL (≈ 41.3 µM). In addition, the zone of inhibition at 50 µg/mL in experiment [12] came to 30 mm; in experiment [15], 25 mm; in [2], 32 mm; in [3] it was 33 mm; in experiment [22], 34 mm; in experiment [24] it was 29 mm. The outcome in experiment [14] was inactive.
As for `O=C(N[C@H](CO)[C@H](O)c1ccc([N+](=O)[O-])cc1)C(Cl)Cl` [CHLORAMPHENICOL], the zone of inhibition at 100 µg/mL came out at 38 mm in [11], 30 mm in experiment [17], 42 mm in [19] and 35 mm in experiment [25]. Further, the zone of inhibition at 50 µg/mL in experiment [12] came out at 33 mm; in experiment [15] it was 27 mm; in experiment [22] it was 40 mm; in experiment [24], 34 mm. The MIC in experiment [16] was 12.5 µg/mL (≈ 38.7 µM); in [20], 6.25 µg/mL (≈ 19.3 µM); in experiment [21], 6.25 µg/mL (≈ 19.3 µM); in experiment [23] it was 6.25 µg/mL (≈ 19.3 µM).
Turning to `Nn1c(CS(=O)(=O)Nc2ccc(Cl)cc2)nnc1CS(=O)(=O)c1c[nH]nc1S(=O)(=O)c1ccc(Cl)cc1`, the MBC in experiment [7] was found to be 50 µg/mL (≈ 82.4 µM); in experiment [8], 100 µg/mL (≈ 165 µM); in experiment [10], 200 µg/mL (≈ 330 µM); in experiment [18], 200 µg/mL (≈ 330 µM). Also, the values for the MFC in experiment [9] and in [13] were 100 µg/mL (≈ 165 µM) and 50 µg/mL (≈ 82.4 µM), respectively. For the same compound, the zone of inhibition at 100 µg/mL was found to be 35 mm in experiment [11]; 32 mm in [17]; 39 mm in experiment [19]; 37 mm in [5]; 34 mm in experiment [6]; 34 mm in [25]. Also, the MIC in experiment [1] amounted to 25 µg/mL (≈ 41.2 µM); in [16] it was 50 µg/mL (≈ 82.4 µM); in [20], 50 µg/mL (≈ 82.4 µM); in experiment [21], 25 µg/mL (≈ 41.2 µM); in experiment [4] it was 12.5 µg/mL (≈ 20.6 µM); in [23] it was 12.5 µg/mL (≈ 20.6 µM). Also, the zone of inhibition at 50 µg/mL came out at 31 mm in experiment [12]; 30 mm in experiment [15]; 30 mm in experiment [2]; 33 mm in experiment [3]; 37 mm in experiment [22]; 33 mm in [24]. In addition, the outcome in experiment [14] was inactive.
